Measured values reported in ChEMBL document CHEMBL3763082, “Design and synthesis of novel hybrid sydnonimine and prodrug useful for glaucomatous optic neuropathy” (Bioorg Med Chem Lett, 2016).
One block for each molecule: values may come before it. Activity calls are given as the source filed them. The rule behind the calls is not given here.

Experiments:
[1] = Upregulation of SOD in H2O2-induced mouse 661W cells at 50 to 100 uM by Cayman's superoxide dismutase assay; assay type: functional
In short: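 SOD activity in 661 W cells treated with test agent in combination with H2O2, vehicle DMEM plus DMSO; commercial kit detecting superoxide generated by xanthine oxidase/hypoxanthine with a tetrazolium salt, per manufacturer's instructions.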

[2] = system: 661W; experiment: Increase in number of mouse 661W cells at 10 to 50 uM after 24 hrs by MTT assay relative to vehicle control; assay type: functional, cell-based
In short: (§1)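 About 3000 NTM5 trabecular meshwork cells or transformed 661 W photoreceptor cells seeded per well, exposed to 10, 50 or 100 μM for 24 h; vehicle DMEM/DMSO (1 mL/10 μL). Viability by MTT-type kit (tetrazolium reduced to formazan), absorbance 490 nm; eight biological replicates.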

[3] = Half life of compound in 0.5 M phosphate buffer at pH 6.5 at 25 degC by LC/MS analysis; assay type: physicochemical; conditions: for half-life: phosphate buffer; for t1/2: buffer
[4] = Neuroprotective effect against H2O2-induced oxidative stress in mouse 661W cells assessed as cell viability at 50 to 100 uM by MTT assay relative to control; assay type: functional, cell-based
[5] = Cytotoxicity against mouse 661W cells assessed as cell viability at 100 uM after 24 hrs by MTT assay; assay type: cell-based; in short: as §1
[6] = Cytotoxicity against human NTM5 cells assessed as cell viability at 100 uM after 24 hrs by MTT assay; assay type: cell-based; in short: as §1
[7] = Half life of compound in 0.5 M phosphate buffer at pH 7.4 at 25 degC by LC/MS analysis; assay type: physicochemical; conditions: for half-life: phosphate buffer; for t1/2: buffer
[8] = Induction of nitric oxide release in 50 mM phosphate buffer at pH 7.4 after 10 mins by Greiss assay; assay type: physicochemical; conditions: pH 7.4, 10 min
[9] = system: Rhesus monkey; experiment: Suppression of elevated intraocular pressure in lasered monkey eye at 150 ug at 6 hrs; assay type: functional, Macaca mulatta

Compound: [NH-]c1c[n+](N2CCOCC2)no1
- Activity [1]: inactive
- Activity [2]: inactive

Compound: CC1(C)CC([n+]2cc([NH-])on2)CC(C)(C)N1O.Cl
- half-life [3]: < 1440 min
- Activity [4]: Active
- Activity [5]: Non-toxic
- Activity [1]: Active
- Activity [2]: Active
- Activity [6]: Non-toxic
- half-life [7]: < 1440 min
- Activity [8]: Active

- t1/2 [3]: 18 months
- t1/2 [7]: 9 months
Compound: CC(OC(=O)[N-]c1c[n+](N2CCOCC2)no1)OC(=O)C(C)(C)C (stereo not given)

Compound: CC1(C)CC(O)CC(C)(C)N1[O]
- Activity [2]: inactive

Compound: CC(OC(=O)[N-]c1c[n+](C2CC(C)(C)N(O)C(C)(C)C2)no1)OC(=O)C(C)(C)C (stereo not given)
- t1/2 [3]: 15.3 months
- t1/2 [7]: 9.1 months

- half-life [3]: < 1440 min
- half-life [7]: < 1440 min
- Activity [8]: Active
Compound: N=c1c[n+](N2CCOCC2)[n-]o1 [LINSIDOMINE]

Compound: CC1(C)CC(O[N+](=O)[O-])CC(C)(C)N1O
- Activity [9]: 20%

Compound: O=[N+]([O-])OCC(CO[N+](=O)[O-])O[N+](=O)[O-] [NITROGLYCERIN]
- Activity [9]: 13%
